# Source: ChEMBL document CHEMBL3351841, “Differential modes of peptide binding onto replicative sliding clamps from various bacterial origins” (J Med Chem, 2014)
# Where a SMILES comes first, the peptide text is derived from it. [ ]: non-standard residue; d: D form. Phe(3,4-Cl2) = N[C@@H](Cc1ccc(Cl)c(Cl)c1)C(=O)O; Cha = N[C@@H](CC1CCCCC1)C(=O)O
# Key:
# [1] = Binding affinity to Pseudomonas aeruginosa DNA sliding clamp protein expressed in Escherichia coli BL21(DE3) pLys at 25 degC by SPR assay
# Method in brief: (§1)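 Competition SPR at 25 °C in Hepes 10 mM pH 7.4, 0.15 M NaCl, 3 mM EDTA. Clamp (0.25 μM) was preincubated with challenger peptide (1.5 nM to 100 μM), then injected over a chip carrying immobilized P1 peptide (Pol IV C-terminal heptamer). IC50 was taken from inhibition of clamp/P1 binding.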
# [2] = Binding affinity to Escherichia coli DNA sliding clamp protein expressed in Escherichia coli BL21(DE3) pLys at 25 degC by SPR assay; method in brief: as §1
# [3] = test system: Bacillus subtilis; assay: Binding affinity to Bacillus subtilis DNA sliding clamp protein expressed in Escherichia coli BL21(DE3) pLys assessed as association constant at 25 degC by SPR assay
# Method in brief: (§2)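 Biacore SPR at 25 °C in 10 mM Hepes pH 7.4, 0.15 M NaCl, 3 mM EDTA. The E. coli Pol IV C-terminal heptamer (P1) was immobilized, and the clamp (Ni-NTA then MonoQ purified) was injected at 0.125–2 μM at 50 μL/min. After background subtraction, data were fit to a 1:1 Langmuir model to give KA.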
# [4] = test system: Staphylococcus aureus; assay: Binding affinity to Staphylococcus aureus DNA sliding clamp protein expressed in Escherichia coli BL21(DE3) pLys assessed as association constant at 25 degC by SPR assay; method in brief: as §2
# [5] = test system: Mycobacterium tuberculosis; assay: Binding affinity to Mycobacterium tuberculosis DNA sliding clamp protein expressed in Escherichia coli BL21(DE3) pLys assessed as association constant at 25 degC by SPR assay
# Method in brief: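 Direct SPR binding at 25 °C in 10 mM Hepes pH 7.4, 0.15 M NaCl, 3 mM EDTA. Ni-NTA/MonoQ-purified clamp (0.125−2 μM) injected at 50 μL/min over immobilized P1, the E. coli Pol IV C-terminal heptamer. Background subtracted; 1:1 Langmuir fit gives KA.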
# [6] = Binding affinity to Mycobacterium tuberculosis DNA sliding clamp protein expressed in Escherichia coli BL21(DE3) pLys at 25 degC by SPR assay
# Method in brief: (§3)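 SPR competition at 25 °C in Hepes 10 mM pH 7.4, 0.15 M NaCl, 3 mM EDTA. Clamp (0.25 μM) preincubated with challenger peptide (1.5 nM to 100 μM), then injected over a chip loaded with P1 peptide. IC50 taken from inhibition of clamp/P1 binding; at least three independent experiments.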
# [7] = Binding affinity to Bacillus subtilis DNA sliding clamp protein expressed in Escherichia coli BL21(DE3) pLys at 25 degC by SPR assay; method in brief: as §1
# [8] = Binding affinity to Staphylococcus aureus DNA sliding clamp protein expressed in Escherichia coli BL21(DE3) pLys at 25 degC by SPR assay; method in brief: as §1
# [9] = test system: Pseudomonas aeruginosa; assay: Binding affinity to Pseudomonas aeruginosa DNA sliding clamp protein expressed in Escherichia coli BL21(DE3) pLys assessed as association constant at 25 degC by SPR assay; method in brief: as §2
# [10] = test system: Escherichia coli; assay: Binding affinity to Escherichia coli DNA sliding clamp protein expressed in Escherichia coli BL21(DE3) pLys assessed as association constant at 25 degC by SPR assay; method in brief: as §2
# [11] = Binding affinity to Pseudomonas aeruginosa DNA sliding clamp protein expressed in Escherichia coli BL21(DE3) pLys by SPR assay; method in brief: as §1
# [12] = Binding affinity to Mycobacterium tuberculosis DNA sliding clamp protein expressed in Escherichia coli BL21(DE3) pLys at 25 degC by ITC assay
# Method in brief: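 ITC at 25 °C. Peptide (200−600 μM) titrated in 2 μL injections into clamp (20−60 μM) at a peptide/clamp ratio of 10, in 10 mM Hepes pH 7.4, 0.15 M NaCl, 3 mM EDTA. Corrected using peptide-into-buffer controls. N, KD, ΔH and ΔS fitted; at least two experiments.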
# [13] = Binding affinity to Staphylococcus aureus DNA sliding clamp protein expressed in Escherichia coli BL21(DE3) pLys by SPR assay; method in brief: as §1
# [14] = Binding affinity to Escherichia coli DNA sliding clamp protein expressed in Escherichia coli BL21(DE3) pLys by SPR assay; method in brief: as §1
# [15] = Binding affinity to Pseudomonas aeruginosa DNA sliding clamp protein expressed in Escherichia coli BL21(DE3) pLys at 25 degC by ITC assay
# Method in brief: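 His-tagged P. aeruginosa (PAO1) dnaN clamp from pET-15b, IPTG 0.1 mM at 28 °C overnight; Ni-NTA then MonoQ purified, ultracentrifuged. Peptide (200–600 μM) titrated in 2 μL injections into clamp (20–60 μM), peptide/clamp ratio 10, in 10 mM Hepes pH 7.4, 0.15 M NaCl, 3 mM EDTA. Heat of peptide into buffer subtracted; KD, N, ΔH, ΔS fitted; at least two runs.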
# [16] = Binding affinity to Bacillus subtilis DNA sliding clamp protein expressed in Escherichia coli BL21(DE3) pLys by SPR assay; method in brief: as §1
# [17] = Binding affinity to Escherichia coli DNA sliding clamp protein expressed in Escherichia coli BL21(DE3) pLys at 25 degC by ITC assay
# Method in brief: (§4)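 iTC200 calorimetry at 25 °C. Peptide (200–600 μM) was titrated in 2 μL injections into clamp (20–60 μM), with peptide/SC ratio 10, in 10 mM Hepes pH 7.4, 0.15 M NaCl, 3 mM EDTA. Data were corrected against peptide-into-buffer controls and fit for N, KD, ΔH and ΔS. At least two experiments.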
# [18] = Binding affinity to Mycobacterium tuberculosis DNA sliding clamp protein expressed in Escherichia coli BL21(DE3) pLys by SPR assay; method in brief: as §3
# [19] = Binding affinity to Staphylococcus aureus DNA sliding clamp protein expressed in Escherichia coli BL21(DE3) pLys at 30 degC by ITC assay
# Method in brief: (§5)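 ITC at 30 °C. Peptide (200–600 μM) was injected stepwise (2 μL) into clamp solution (20–60 μM), with peptide/SC ratio 10, in Hepes 10 mM pH 7.4, NaCl 0.15 M, EDTA 3 mM. Peptide-into-buffer controls were subtracted, and N, KD, ΔH and ΔS were derived. Performed at least twice.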
# [20] = Binding affinity to Escherichia coli DNA sliding clamp protein expressed in Escherichia coli BL21(DE3) pLys at 30 degC by ITC assay; method in brief: as §5
# [21] = Binding affinity to Pseudomonas aeruginosa DNA sliding clamp protein expressed in Escherichia coli BL21(DE3) pLys at 30 degC by ITC assay; method in brief: as §5
# [22] = Binding affinity to Bacillus subtilis DNA sliding clamp protein expressed in Escherichia coli BL21(DE3) pLys at 25 degC by ITC assay; method in brief: as §4
# [23] = Binding affinity to Bacillus subtilis DNA sliding clamp protein expressed in Escherichia coli BL21(DE3) pLys at 30 degC by ITC assay; method in brief: as §5
compound,measurement,setting,value
H-RQLVLGL-OH,Kd,[1],580 nM
same,Kd,[2],230 nM
same,KA,[3],3.5 ×10⁶ /M
same,KA,[4],4.1 ×10⁶ /M
same,KA,[5],4.6 ×10⁶ /M
same,Kd,[6],240 nM
same,Kd,[7],290 nM
same,Kd,[8],250 nM
same,KA,[9],1.7 ×10⁶ /M
same,KA,[10],4.2 ×10⁶ /M
"CC(=O)N[C@@H](CCC(N)=O)C(=O)N[C@@H](CC1CCCCC1)C(=O)N[C@@H](CC(=O)O)C(=O)N[C@@H](CC(C)C)C(=O)N[C@@H](Cc1ccc(Cl)c(Cl)c1)C(=O)O (Ac-Q[Cha]DL[Phe(3,4-Cl2)]-OH)",IC50,[11],140 nM
same,Kd,[12],750 nM
same,IC50,[13],Not Active
same,IC50,[14],80 nM
same,Kd,[15],99 nM
same,IC50,[16],Not Active
same,Kd,[17],50 nM
same,IC50,[18],850 nM
CC(=O)N[C@@H](CCC(N)=O)C(=O)N[C@@H](CC1CCCCC1)C(=O)N[C@@H](CC(=O)O)C(=O)N[C@@H](CC(C)C)C(=O)N[C@@H](Cc1ccccc1)C(=O)O (Ac-Q[Cha]DLF-OH),Kd,[19],29000 nM
same,Kd,[20],1000 nM
same,IC50,[13]; read-out: IC50,1540 nM
same,Kd,[21],640 nM
same,IC50,[14],170 nM
same,Kd,[22],12300 nM
same,IC50,[16]; read-out: IC50,2100 nM
same,Kd,[17],230 nM
same,Kd,[23],8200 nM
